Screening results deposited in PubChem by several laboratories.
ADAM17 inh: ADAM17 inhibition, QFRET primary screen | P78536 | recombinant ADAM17, EDANS/DABCYL FRET peptide cleavage | inhibition, % at 6.95 µM | 370,000 compounds, 0.83% hits;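 active = inhibition above the mean of compounds lying between control limits plus 3 SD, set per campaign, cut at about 8.5% in these data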;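 note: 0% = DMSO-only wells as the low control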
CaV13 FRET inh: Disruptors of the CACNA1D IQ motif to Ca2+-dependent inactivation inhibitor domain association, primary screening, Förster resonance energy transfer in intact living … | inhibition, % at 12.3 µM | 340,000 compounds, 0.098% hits | HEK cells, CFP/YFP FRET ICDI-IQ, plate reader, 10 min; percent FRET-ratio fall versus neutral wells;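 active = mean replicate inhibition of at least 30% and at least 1% of replicates passing that level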;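 note: 0% = median of the neutral control wells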
FAS-TE inh: FAS thioesterase (human) inhibition | 360,000 compounds, 0.67% hits | inhibition, % at 15 µM | P49327 | recombinant FAS-TE, OMFH fluorogenic substrate, fluorescence endpoint;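 active = compounds whose normalised, plate-corrected inhibition of enzyme fluorescence in the single-dose primary screen is 50% or more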;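 note: 0% = DMSO with enzyme and 100% = substrate without enzyme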
CendR NRP1 mod: NRP-1/CendR interaction modulation | O14786 | FAM-RPARPAR peptide binding to NRP-1, fluorescence polarization | inhibition, % at 25 µM | 360,000 compounds, 0.85% hits | AID 602438;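 active = inhibition or corrected inhibition above about 18%, plus a signal ratio from 0.5 to 1.5, limit read from the data, passing the limit was not always enough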
Target sequence (O14786 whole entry, looked up): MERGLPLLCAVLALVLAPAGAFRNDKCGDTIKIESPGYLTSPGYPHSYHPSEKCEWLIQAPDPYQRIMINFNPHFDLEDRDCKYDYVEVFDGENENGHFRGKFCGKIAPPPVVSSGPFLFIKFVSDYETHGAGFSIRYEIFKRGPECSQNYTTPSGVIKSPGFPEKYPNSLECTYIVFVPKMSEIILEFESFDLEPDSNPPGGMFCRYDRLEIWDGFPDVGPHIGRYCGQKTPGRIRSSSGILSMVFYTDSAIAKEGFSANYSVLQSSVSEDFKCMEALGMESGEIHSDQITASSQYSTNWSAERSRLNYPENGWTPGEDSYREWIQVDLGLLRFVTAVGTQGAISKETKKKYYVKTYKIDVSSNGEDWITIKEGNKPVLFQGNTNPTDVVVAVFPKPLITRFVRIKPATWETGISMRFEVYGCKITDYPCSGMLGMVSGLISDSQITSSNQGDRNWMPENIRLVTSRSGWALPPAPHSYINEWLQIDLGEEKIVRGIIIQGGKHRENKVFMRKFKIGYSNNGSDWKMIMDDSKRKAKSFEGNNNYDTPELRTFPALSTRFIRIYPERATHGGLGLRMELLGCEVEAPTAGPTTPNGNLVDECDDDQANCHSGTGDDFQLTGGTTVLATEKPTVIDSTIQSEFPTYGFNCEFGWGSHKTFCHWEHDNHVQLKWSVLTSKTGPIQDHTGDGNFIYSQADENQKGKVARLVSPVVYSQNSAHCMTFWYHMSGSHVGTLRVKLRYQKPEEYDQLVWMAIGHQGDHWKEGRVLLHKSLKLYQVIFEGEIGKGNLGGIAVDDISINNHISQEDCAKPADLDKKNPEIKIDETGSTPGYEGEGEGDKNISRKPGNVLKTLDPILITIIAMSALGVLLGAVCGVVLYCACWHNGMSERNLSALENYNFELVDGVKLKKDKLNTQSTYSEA
Arrestin-AP2 inh: human beta-arrestin and AP2 interaction inhibition. 340,000 compounds, 0.31% hits. inhibition, % at 10 µM. FITC-arrestin peptide / GST-AP2 beads, flow cytometry; AP2 beta2 appendage carries R879A mutation. AID 504490;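 active = inhibition above a set limit, near 3 SD of compounds lacking own fluorescence, cut at about 54% in these data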;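 note: plate controls were DMSO wells for no effect and 5 µM unlabelled arrestin peptide for full effect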
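System: GST-AP2 R879A glutathione beads | Also added: FITC-arrestin peptide, 50 nM | Times: 12 min plus 1 h, RT | Signal: Bead flow cytometry, FITC channel | Buffer or medium: PBS with 0.05% Tween 20 and 0.1% BSA | Read-out basis: Percent drop in bead-associated FITC signal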
ADAM10 inh: inhibitors of human ADAM10 | O14672 | recombinant ADAM10, EDANS/DABCYL FRET peptide cleavage, 3 h | inhibition, % at 7 µM | 370,000 compounds, 0.62% hits | AID 720582;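 active = inhibition above a per-campaign cutoff equal to the mean of compounds falling between control-based bounds plus 3 SD, cut at about 20% in these data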;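 note: 0% = DMSO wells while the 100% control is not disclosed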
FAS-TE inh conf: confirmation of human fatty acid synthase thioesterase inhibitors; recombinant FAS-TE, OMFH fluorogenic substrate, fluorescence; shares compounds with FAS-TE inh; 2,300 compounds, 45% hits; inhibition, % at 15 µM;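 active = compounds inhibiting the enzyme by at least 50% at 15 µM in any one of the replicates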;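 note: 0% = enzyme with DMSO only and 100% = wells lacking enzyme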
The depositor's hits bear a star. The list is not random: actives were taken first. Their share in the collection is about 2.9%.

N#CCCN(CCC#N)S(=O)(=O)c1ccc(C(=O)Nc2nc(-c3ccccc3)c(C(=O)c3ccccc3)s2)cc1 was read as ADAM17 inh -2.4, CaV13 FRET inh -1.5, FAS-TE inh 57.5*, CendR NRP1 mod -0.2, Arrestin-AP2 inh -3.1, ADAM10 inh -4.5 and FAS-TE inh conf 11.7.
For O=C(c1ccc(Br)c(S(=O)(=O)N2CCOCC2)c1)N1CCN(C/C=C/c2ccccc2)CC1 the results were ADAM17 inh -6.9, CaV13 FRET inh -1.8, FAS-TE inh 5.2, CendR NRP1 mod 9.9, Arrestin-AP2 inh -3.0 and ADAM10 inh -5.4.
Screening O=C(CNC(=O)c1ccccc1)N/N=C/c1cc(Br)ccc1O returned ADAM17 inh -24.7, CaV13 FRET inh -5.0, FAS-TE inh 53.7*, CendR NRP1 mod 6.0, Arrestin-AP2 inh 3.1, ADAM10 inh -85.5 and FAS-TE inh conf 44.0*.
Screening Cc1cccc(N2C(=O)N3[C@H](c4ccc(F)cc4)[C@@H]4C(=O)N(C5CCCCC5)C(=O)[C@@H]4[C@]3(Cc3ccc(Cl)cc3)C2=O)c1 returned ADAM17 inh -2.6, CaV13 FRET inh -11.0, FAS-TE inh 92.7*, CendR NRP1 mod -9.7, Arrestin-AP2 inh -4.1, ADAM10 inh 4.6 and FAS-TE inh conf 20.7.
Screening O=[N+]([O-])c1cccc(-c2ccc(SCc3cccnc3)nn2)c1 returned ADAM17 inh -2.6, CaV13 FRET inh 7.3, FAS-TE inh 52.9*, CendR NRP1 mod -2.2, Arrestin-AP2 inh 22.5, ADAM10 inh 14.2 and FAS-TE inh conf 57.6*.
For CCNC(=S)N1CCN(c2ccccn2)CC1 the results were ADAM17 inh -5.2, CaV13 FRET inh -8.9, FAS-TE inh -6.8, CendR NRP1 mod 3.9, Arrestin-AP2 inh -5.7 and ADAM10 inh -12.8.
Screening O=C(CSc1nc2cc([N+](=O)[O-])ccc2n1-c1ccccc1)NCc1ccc2c(c1)OCO2 returned ADAM17 inh -0.3, CaV13 FRET inh -3.3, FAS-TE inh 51.7*, CendR NRP1 mod -4.7, Arrestin-AP2 inh 1.9, ADAM10 inh 2.4 and FAS-TE inh conf 35.7.
O=C1CC(c2cccc(Cl)c2)c2cc3c(cc2N1)CCC3 (stereo not given) was read as ADAM17 inh 7.0, CaV13 FRET inh -7.0, FAS-TE inh 20.3, CendR NRP1 mod 10.0, Arrestin-AP2 inh -5.6 and ADAM10 inh 4.7.
For O=C(NCC1CCCCC1)c1ccc([N+](=O)[O-])cc1 the results were ADAM17 inh -1.3, CaV13 FRET inh -18.5, FAS-TE inh 15.5, CendR NRP1 mod 5.7, Arrestin-AP2 inh 26.9 and ADAM10 inh -2.0.
`O=C(c1ccco1)N1CCN(C(=O)c2cc(-c3ccc(F)cc3)no2)CC1` gave ADAM17 inh -3.5, CaV13 FRET inh -13.6, FAS-TE inh 2.1, CendR NRP1 mod 2.2, Arrestin-AP2 inh -1.5 and ADAM10 inh 5.0.
`COc1ccc(NC(=O)c2cc3n(n2)C(C(F)(F)F)CC(c2ccc4c(c2)OCO4)N3)cc1OC` (stereo not given) gave FAS-TE inh 18.8, CendR NRP1 mod 1.6 and Arrestin-AP2 inh -8.3.
For Cc1nn(CCC(=O)NNC(=O)Nc2ccc(F)cc2)c(C)c1[N+](=O)[O-] the results were ADAM17 inh -0.1 and ADAM10 inh -2.0.
Cc1nc2sc(C(=O)NC3CC3)c(N)c2c(C)c1Cl was read as ADAM17 inh -9.1 and ADAM10 inh -34.4.
For CCCCCN(CCCCC)C(=O)C(CCC(=O)O)NC(=O)c1ccc(Cl)c(Cl)c1 (stereo not given) the results were ADAM17 inh -3.1, CaV13 FRET inh -4.9, FAS-TE inh 71.8*, CendR NRP1 mod -4.2, Arrestin-AP2 inh -3.3, ADAM10 inh 0.4 and FAS-TE inh conf 73.6*.
`CC(CCc1ccccc1)NC(=O)c1cccc([N+](=O)[O-])c1` (stereo not given) gave ADAM17 inh 1.1, CaV13 FRET inh -13.4, FAS-TE inh 61.6*, CendR NRP1 mod 6.4, Arrestin-AP2 inh 4.0, ADAM10 inh 3.1 and FAS-TE inh conf 70.1*.
Screening CN(C(=O)COC(=O)c1c2c(nc3ccccc13)/C(=C/c1cccc([N+](=O)[O-])c1)CCC2)C1CCS(=O)(=O)C1 (stereo not given) returned ADAM17 inh -2.0, CaV13 FRET inh -1.9, FAS-TE inh 67.4*, CendR NRP1 mod -8.5, Arrestin-AP2 inh 14.2, ADAM10 inh 8.5 and FAS-TE inh conf 13.5.
Cc1ccc2c(c1)[C@H]1[C@H](CO2)[C@H](c2ccccc2)[C@]2(C)C(=O)Nc3ccc(Br)cc3C(=O)N12 was read as ADAM17 inh 8.6, CaV13 FRET inh -11.1, FAS-TE inh 95.7*, CendR NRP1 mod 9.3, Arrestin-AP2 inh 9.3, ADAM10 inh 19.5 and FAS-TE inh conf 26.2.
Screening COC[C@H]1CCCN1c1cccc2c1S(=O)(=O)N1CC[C@@H](C1)O2 returned ADAM17 inh -6.8 and ADAM10 inh 0.7.
For Clc1ccc(CN2CCN(c3ncc(Cc4ccccc4)cn3)CC2)cc1 the results were ADAM17 inh 7.3, CaV13 FRET inh -9.2 and ADAM10 inh -1.6.
Screening Cc1ccc(C(NC(=O)/C=C\c2ccc3c(c2)OCO3)C(=O)Nc2ccc3c(c2)OCO3)cc1 (stereo not given) returned ADAM17 inh -3.7, CaV13 FRET inh -5.4, FAS-TE inh 55.3*, CendR NRP1 mod 7.9, Arrestin-AP2 inh 1.4, ADAM10 inh -1.9 and FAS-TE inh conf 21.9.
Screening O=C(Nc1nc(-c2ccccc2)c(-c2ccccc2)s1)c1ccc(S(=O)(=O)N2CCCC2)cc1 returned ADAM17 inh -1.5, CaV13 FRET inh -12.4, FAS-TE inh 67.2*, CendR NRP1 mod -9.6, Arrestin-AP2 inh 5.8, ADAM10 inh 10.8 and FAS-TE inh conf 15.0.
`O=[N+]([O-])c1cccc(NC(=S)N2CCc3ccccc3C2)c1` gave ADAM17 inh 0.7, CaV13 FRET inh 4.1, FAS-TE inh 50.8*, CendR NRP1 mod -6.0, Arrestin-AP2 inh -3.1, ADAM10 inh -0.4 and FAS-TE inh conf 23.2*.
